Calls of active or inactive are those of the source. The rule behind the calls is not given here.
How the values were obtained:
[1] = target: Hypoxia-inducible factor 1-alpha (Homo sapiens) (UniProt Q16665); assay: Inhibition of HIF-1alpha in human H1299 cells at 100 nM after 72 hrs subsequently incubated for 12 hrs under hypoxic conditions by Western blot assay relative to control; format: cell-based; conditions: values are per cent of control
Summary of the method: (§1)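 H1299 non-small-cell lung carcinoma cells were left untreated or exposed to compound at 100 nM (or 10 nM for a follow-up subset) for 72 h. They were then held under hypoxia for 12 h, and HIF-1α protein was assessed by western blot.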

[2] = target: Hypoxia-inducible factor 1-alpha (Homo sapiens) (UniProt Q16665); assay: Inhibition of HIF-1alpha in human H1299 cells at 10 nM after 72 hrs subsequently incubated for 12 hrs under hypoxic conditions by Western blot assay relative to control; format: cell-based; conditions: values are per cent of control; summary of the method: as §1
[3] = Cytotoxicity against mouse HT22 cells assessed as cell viability at 0.1 to 10 uM; format: cell-based; conditions: ht-22, 10 µM
[4] = target: Hypoxia-inducible factor 1-alpha (Homo sapiens) (UniProt Q16665); assay: Inhibition of HIF-1alpha in human H1299 cells after 72 hrs subsequently incubated for 12 hrs under hypoxic conditions by Western blot assay relative to control; format: cell-based; summary of the method: as §1
[5] = Antitumor activity against human H1299 cells assessed as reduction in cell viability at 20 uM by MTT assay; format: functional; conditions: NCI-H1299
Homo sapiens [6] = species: Homo sapiens; assay: Antiangiogenic activity in human RMVEC assessed as inhibition of VEGF-induced cell proliferation under hypoxic condition at 100 nM by [3H]thymidine incorporation assay; format: functional
Homo sapiens [7] = species: Homo sapiens; assay: Antiangiogenic activity in human RMVEC assessed as inhibition of VEGF-induced cell migration under hypoxic condition at 100 nM by transwell chamber system; format: functional
NCI-H1299 = assay: Antitumor activity against human H1299 cells assessed as reduction in cell viability by MTT assay; format: functional, cell-based

Sequence of Hypoxia-inducible factor 1-alpha (Homo sapiens) (Q16665 whole entry, looked up): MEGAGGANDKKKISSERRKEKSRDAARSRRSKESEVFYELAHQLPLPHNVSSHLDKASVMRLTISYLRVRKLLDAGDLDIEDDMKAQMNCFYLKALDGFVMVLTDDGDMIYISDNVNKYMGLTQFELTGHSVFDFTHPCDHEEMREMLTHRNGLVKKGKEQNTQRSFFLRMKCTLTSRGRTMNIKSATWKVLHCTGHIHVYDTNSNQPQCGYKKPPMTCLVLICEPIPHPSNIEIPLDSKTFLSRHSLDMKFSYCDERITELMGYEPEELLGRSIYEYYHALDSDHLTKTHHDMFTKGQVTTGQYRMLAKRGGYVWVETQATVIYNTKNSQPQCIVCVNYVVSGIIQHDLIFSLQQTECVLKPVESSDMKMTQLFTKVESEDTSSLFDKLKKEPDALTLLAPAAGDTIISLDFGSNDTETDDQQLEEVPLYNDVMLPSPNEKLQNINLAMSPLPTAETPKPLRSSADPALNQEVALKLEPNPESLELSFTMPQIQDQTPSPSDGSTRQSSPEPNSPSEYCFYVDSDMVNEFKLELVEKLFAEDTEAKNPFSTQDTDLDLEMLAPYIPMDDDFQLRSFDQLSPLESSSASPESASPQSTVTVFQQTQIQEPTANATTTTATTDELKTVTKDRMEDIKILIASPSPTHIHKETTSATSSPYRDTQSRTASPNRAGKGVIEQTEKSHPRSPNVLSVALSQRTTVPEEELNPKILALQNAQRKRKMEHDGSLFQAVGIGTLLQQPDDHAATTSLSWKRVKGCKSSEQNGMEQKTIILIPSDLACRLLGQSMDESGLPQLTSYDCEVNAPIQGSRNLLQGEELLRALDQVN

Row | Compound | response, % of control [1] | other results
1 | COc1ccc(C(C)C(OC(C)=O)c2ccc3c(c2OC)C=CC(C)(C)O3)nc1OC (stereo not given) | 96.7% | –
2 | COc1ccc([C@H](C)[C@H](OC(C)=O)c2ccc3c(c2OC)C=CC(C)(C)O3)c(F)c1OC (relative stereo) | 79.4% | –
3 | CO/N=C(/Cc1ccc(OC)c(OC)n1)c1ccc2c(c1OC)C=CC(C)(C)O2 | 64.8% | response, % of control [2]: 74%
4 | CCC(=O)OC(Cc1ccc(OC)c(OC)c1F)c1ccc2c(c1OC)C=CC(C)(C)O2 (stereo not given) | 77.3% | –
5 | CCC(c1ccc(OC)c(OC)c1F)C(OC(=O)C1CC1)c1ccc2c(c1OC)C=CC(C)(C)O2 (stereo not given) | 87.9% | –
6 | COc1ccc(C(C)(C)C(O)c2ccc3c(c2OC)C=CC(C)(C)O3)nc1OC (stereo not given) | 69.2% | –
7 | COc1ccc(CC(O)c2ccc3c(c2OC)C=CC(C)(C)O3)nc1OC (stereo not given) | 75.2% | –
8 | COc1ccc(C(C)C(O)c2ccc3c(c2OC)C=CC(C)(C)O3)c(F)c1OC (stereo not given) | 75% | –
9 | COc1ccc([C@H](O)[C@@H](O)c2ccc3c(c2OC)C=CC(C)(C)O3)c(F)c1OC (relative stereo) | 68.1% | –
10 | COc1ccc(CC(OC(N)=O)c2ccc3c(c2OC)C=CC(C)(C)O3)c(F)c1OC (stereo not given) | 88.9% | –
11 | COc1ccc(C(C)C(OC(=O)N(C)C)c2ccc3c(c2OC)C=CC(C)(C)O3)c(F)c1OC (stereo not given) | 64.1% | response, % of control [2]: 93.6%
12 | COc1ccc([C@H](C)C(=O)c2ccc3c(c2OC)C=CC(C)(C)O3)cc1OC | 82.1% | –
13 | COc1ccc(CC(=O)c2ccc3c(c2OC)C=CC(C)(C)O3)cc1OC | 85.3% | –
14 | COc1ccc(C(C)(C)C(=O)c2ccc3c(c2OC)C=CC(C)(C)O3)c(F)c1OC | 74.9% | –
15 | COc1cc2c(cc1OC)[C@@H]1C(=O)c3ccc4c(c3O[C@@H]1CO2)C=CC(C)(C)O4 [DEGUELIN] | 64% | response, % of control [2]: 94%; Activity [3]: Toxic
16 | COc1ccc(/C=C/c2ccc3c(c2OC)C=CC(C)(C)O3)c(F)c1OC | 134% | –
17 | COc1ccc(CC(=O)c2ccc3c(c2OC)C=CC(C)(C)O3)c(F)c1OC | 67.8% | –
18 | COc1ccc(C(C)C(=O)c2ccc3c(c2OC)C=CC(C)(C)O3)c(F)c1OC (stereo not given) | 78.6% | –
19 | COc1ccc(CC(OC(=O)C2CC2)c2ccc3c(c2OC)C=CC(C)(C)O3)c(F)c1OC (stereo not given) | 70.3% | –
20 | CCC(=O)OC(c1ccc2c(c1OC)C=CC(C)(C)O2)C(C)(C)c1ccc(OC)c(OC)c1F (stereo not given) | 88.2% | –
21 | COc1ccc(C/C(=N\O)c2ccc3c(c2OC)C=CC(C)(C)O3)nc1OC | 78.5% | –
22 | COc1ccc(C(C)C(O)c2ccc3c(c2OC)C=CC(C)(C)O3)nc1OC (stereo not given) | 71.2% | –

Row | Compound | response, % of control [1] | other results
23 | COc1ccc(C(C)(C)C(OC(C)=O)c2ccc3c(c2OC)C=CC(C)(C)O3)c(F)c1OC (stereo not given) | 83.4% | –
24 | COc1ccc(C(C)(C)C(OC(C)=O)c2ccc3c(c2OC)C=CC(C)(C)O3)nc1OC (stereo not given) | 113% | –
25 | COc1ccc(/C=C/c2ccc3c(c2OC)C=CC(C)(C)O3)nc1OC | 133% | –
26 | COc1ccc(C(C)(C)C(OC(N)=O)c2ccc3c(c2OC)C=CC(C)(C)O3)nc1OC (stereo not given) | 108% | –
27 | COc1ccc(CC(OC(C)=O)c2ccc3c(c2OC)C=CC(C)(C)O3)nc1OC (stereo not given) | 114% | –
28 | COc1ccc(C(C)C(OC(=O)C2CCC2)c2ccc3c(c2OC)C=CC(C)(C)O3)c(F)c1OC (stereo not given) | 69.5% | –
29 | COc1ccc([C@H](O)[C@@H](O)c2ccc3c(c2OC)C=CC(C)(C)O3)nc1OC (relative stereo) | 68.9% | –
30 | COc1ccc(C(C)C(=O)c2ccc3c(c2OC)C=CC(C)(C)O3)nc1OC (stereo not given) | 89.3% | –
31 | COc1ccc(C(C)(C)C(O)c2ccc3c(c2OC)C=CC(C)(C)O3)c(F)c1OC (stereo not given) | 68% | –
32 | COc1ccc(CC(OC(N)=O)c2ccc3c(c2OC)C=CC(C)(C)O3)nc1OC (stereo not given) | 75% | –
33 | COc1ccc(C(C)C(OC(N)=O)c2ccc3c(c2OC)C=CC(C)(C)O3)c(F)c1OC (stereo not given) | 48.8% | response, % of control [2]: 80.9%
34 | COc1ccc([C@H](C)[C@@H](OC(C)=O)c2ccc3c(c2OC)C=CC(C)(C)O3)c(F)c1OC (relative stereo) | 52.2% | inhibition [4]: Dose-dependent effect; response, % of control [2]: 63.2%; inhibition at 20 µM [5]: 50%; Activity [3]: Non-toxic; Activity (Homo sapiens [6]): Active; Activity (Homo sapiens [7]): Active; Activity (NCI-H1299): Dose-dependent effect
35 | COc1ccc(C(C)(C)C(OC(=O)C2CC2)c2ccc3c(c2OC)C=CC(C)(C)O3)c(F)c1OC (stereo not given) | 111% | –
36 | COc1ccc(CC(OC(C)=O)c2ccc3c(c2OC)C=CC(C)(C)O3)c(F)c1OC (stereo not given) | 69.3% | –
37 | COc1ccc(CC(O)c2ccc3c(c2OC)C=CC(C)(C)O3)c(F)c1OC (stereo not given) | 74.3% | –
38 | CCC(=O)OC(c1ccc2c(c1OC)C=CC(C)(C)O2)C(C)c1ccc(OC)c(OC)c1F (stereo not given) | 63.7% | –
39 | COc1ccc(C(C)C(OC(=O)C2CC2)c2ccc3c(c2OC)C=CC(C)(C)O3)c(F)c1OC (stereo not given) | 35% | response, % of control [2]: 81.6%; inhibition at 20 µM [5]: 50%; Activity (NCI-H1299): Dose-dependent effect
40 | COc1ccc(C/C(=N/O)c2ccc3c(c2OC)C=CC(C)(C)O3)nc1OC | 79.2% | –
41 | COc1ccc(CC(=O)c2ccc3c(c2OC)C=CC(C)(C)O3)nc1OC | 77.6% | –
42 | COc1ccc([C@H](C)C(=O)c2ccc3c(c2OC)C=CC(C)(C)O3)nc1OC | 44.2% | response, % of control [2]: 88.4%
43 | CNC(=O)OC(c1ccc2c(c1OC)C=CC(C)(C)O2)C(C)c1ccc(OC)c(OC)c1F (stereo not given) | 76.5% | –
44 | COc1ccc(C(C)(C)C(=O)c2ccc3c(c2OC)C=CC(C)(C)O3)nc1OC | 99.9% | –
